Source: ChEMBL document CHEMBL1154670, “Azaindole hydroxamic acids are potent HIV-1 integrase inhibitors” (J Med Chem, 2009)

Experiments:
[1] = Cytotoxicity against human CEM-SS cells by XTT assay; format: cell-based
Outline: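 Uninfected CEM-SS cells (2×10^4/well) were exposed for 6 days to half-log compound dilutions (≥2 replicate wells) added at seeding. Viability was read by XTT formazan (4 h, A450). CC50 was derived from the drop in formazan versus uninfected, compound-free cells.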

[2] = test system: Human immunodeficiency virus 1; experiment: Antiviral activity against HIV1 RF in human CEM-SS cells assessed inhibition of virus-induced cytopathic effect by XTT assay; format: functional, organism-based; conditions: Human immunodeficiency virus 1, RF
Outline: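 CEM-SS cells (2×10^4/well) were infected with HIV-1 RF at an MOI giving 90% cell death by day 6. Compounds, in half-log dilutions with ≥2 replicate wells, were added at seeding before infection. On day 6, XTT/phenazine methosulfate was added for 4 h and read at A450. EC50 is the concentration restoring formazan to 50% of uninfected, compound-free cells.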

[3] = biological target: Human immunodeficiency virus type 1 integrase (Human immunodeficiency virus 1, UniProt Q7ZJM1); experiment: Inhibition of HIV1 integrase expressed in Escherichia coli assessed as strand transfer activity by scintillation proximity assay
Outline: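 His6-tagged full-length HIV-1 IN (mutant) was preincubated 15 min at 22 °C with biotinylated U5 LTR donor DNA on streptavidin SPA beads, then [3H]-thymidine target DNA was added. Final: 2 pmol donor, 246 nM IN, 50 nM target, pH 7.2 MOPS, 4 mM MgCl2, 1% DMSO. Ran 50 min at 37 °C, stopped with EDTA/NaOH/CsCl, quench-corrected counts. IC50 from 4-parameter logistic fit, 2-3 replicates per concentration.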

[4] = Metabolic stability in human hepatocytes assessed as extraction ratio after 4 hrs; format: ADME, cell-based, Hepatocyte
[5] = Metabolic stability in human liver microsomes assessed as extraction ratio after 4 hrs in presence of NADPH; format: ADME, Microsome
[6] = Mutagenic activity in Salmonella Typhimurium TA100 by Biolum Ames test; format: toxicity; conditions: salmonella enterica subsp. enterica serovar typhimurium
[7] = Mutagenic activity in Salmonella Typhimurium TA98 by Biolum Ames test in presence of metabolizing enzyme; format: toxicity; conditions: salmonella enterica subsp. enterica serovar typhimurium
[8] = Mutagenic activity in Salmonella Typhimurium TA100 by Biolum Ames test in presence of metabolizing enzyme; format: toxicity; conditions: salmonella enterica subsp. enterica serovar typhimurium
[9] = Mutagenic activity in Salmonella Typhimurium TA98 by Biolum Ames test; format: toxicity; conditions: salmonella enterica subsp. enterica serovar typhimurium

Sequence of Human immunodeficiency virus type 1 integrase (Q7ZJM1 whole entry): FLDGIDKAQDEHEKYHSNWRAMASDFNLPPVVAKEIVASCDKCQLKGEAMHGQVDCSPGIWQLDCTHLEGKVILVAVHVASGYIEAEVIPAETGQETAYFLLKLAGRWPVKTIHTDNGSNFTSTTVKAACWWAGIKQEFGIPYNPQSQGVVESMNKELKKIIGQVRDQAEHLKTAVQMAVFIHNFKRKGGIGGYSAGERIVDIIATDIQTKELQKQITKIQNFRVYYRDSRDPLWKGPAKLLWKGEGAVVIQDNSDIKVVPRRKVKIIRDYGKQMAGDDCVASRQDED

Compound | CC50 [1] [nM] | EC50 [2] [nM] | IC50 [3] [nM] | hepatic extraction ratio at 4 h [4] | hepatic extraction ratio at 4 h [5] | Activity [6] | Activity [7] | Activity [8] | Activity [9]
CC(C)N(O)C(=O)c1cc2ccn(Cc3ccc(F)cc3)c2cn1 | 36000 | 3500 | 8000 | 0.93 | – | – | – | – | –
O=C(NO)c1cc2ccn(Cc3ccc(Cl)s3)c2cn1 | > 10000 | 20 | 387 | – | – | – | – | – | –
CCCN(O)C(=O)c1cc2ccn(Cc3ccc(F)cc3)c2cn1 | 26000 | 350 | 618 | 0.96 | – | – | – | – | –
O=C(O)c1cc2ccn(Cc3ccccc3F)c2cn1 | – | – | > 50000 | – | – | – | – | – | –
O=C(O)c1cc2ccn(Cc3ccc(F)cc3F)c2cn1 | – | – | 3500 | – | – | – | – | – | –
CN(O)C(=O)c1cc2ccn(Cc3ccc(F)cc3)c2cn1 | 200000 | – | 250 | – | – | – | – | – | –
O=C(O)c1cc2ccn(Cc3ccc(F)c(F)c3F)c2cn1 | – | – | 3690 | – | – | – | – | – | –
N#Cc1cccc(Cn2ccc3cc(C(=O)NO)ncc32)c1 | > 10000 | 500 | 1620 | – | – | – | – | – | –
NC(=O)c1cccc(Cn2ccc3cc(C(=O)NO)ncc32)c1 | > 10000 | 530 | 1720 | – | – | – | – | – | –
O=C(NO)c1cc2ccn(Cc3cccc(Cl)c3F)c2cn1 | > 320000 | 8 | 102 | – | – | – | – | – | –
O=C(O)c1cc2ccn(Cc3cccc(Cl)c3F)c2cn1 | – | – | 950 | – | – | – | – | – | –
CON(C)C(=O)c1cc2ccn(Cc3ccc(F)cc3F)c2cn1 | > 10000 | > 10000 | > 50000 | 1 | 1 | – | – | – | –
N#Cc1cc(F)ccc1Cn1ccc2cc(C(=O)NO)ncc21 | > 10000 | 120 | 812 | – | – | – | – | – | –
O=C(c1cc2ccn(Cc3ccc(F)cc3)c2cn1)N(O)CCCO | 77000 | 300 | 804 | 0.95 | – | – | – | – | –
CC(C)CN(O)C(=O)c1cc2ccn(Cc3ccc(F)cc3)c2cn1 | 102000 | 1400 | 1700 | 0.95 | – | – | – | – | –
O=C(NO)c1cc2ccn(Cc3cccc(Cl)c3Cl)c2cn1 | > 320000 | 35 | 442 | – | – | – | – | – | –

Compound | CC50 [1] [nM] | EC50 [2] [nM] | IC50 [3] [nM] | hepatic extraction ratio at 4 h [4] | hepatic extraction ratio at 4 h [5] | Activity [6] | Activity [7] | Activity [8] | Activity [9]
O=C(O)c1cc2ccn(Cc3cc(Cl)cs3)c2cn1 | – | – | 3200 | – | – | – | – | – | –
NC(=O)c1ccc(Cn2ccc3cc(C(=O)NO)ncc32)cc1 | > 10000 | > 10000 | > 10000 | – | – | – | – | – | –
CONC(=O)c1cc2ccn(Cc3ccc(F)cc3F)c2cn1 | > 320000 | 21 | 356 | 1 | 0.68 | – | – | – | –
O=C(NO)c1cc2ccn(Cc3ccccn3)c2cn1 | > 10000 | 88 | 779 | – | – | – | – | – | –
O=C(NO)c1cc2ccn(Cc3c(F)ccc(Cl)c3F)c2cn1 | > 1000 | 7 | 131 | – | – | – | – | – | –
O=C(O)c1cc2ccn(Cc3cccc(Cl)c3Cl)c2cn1 | – | – | 5420 | – | – | – | – | – | –
N#Cc1ccc(Cn2ccc3cc(C(=O)NO)ncc32)cc1 | > 10000 | 1200 | > 10000 | – | – | – | – | – | –
O=C(NO)c1cc2ccn(Cc3ccc(F)cc3)c2cn1 | 159000 | 9 | 137 | 0.92 | – | – | – | – | –
O=C(NO)c1cc2ccn(Cc3ccc(F)cc3F)c2cn1 | > 320000 | 8 | 84 | 0.9 | < 0.26 | Active | Active | Active | Active
O=C(O)c1cc2ccn(Cc3ccc(F)cc3)c2cn1 | – | – | 7350 | – | – | – | – | – | –
CN(O)C(=O)c1cc2ccn(Cc3ccc(F)cc3F)c2cn1 | 135000 | 32 | 250 | 1 | < 0.36 | Not Active | Not Active | Not Active | Not Active
NC(=O)c1cc(Cn2ccc3cc(C(=O)NO)ncc32)ccc1F | > 10000 | 58 | 608 | – | – | – | – | – | –
O=C(NO)c1cc2ccn(Cc3cccc(CO)n3)c2cn1 | > 10000 | 730 | 5730 | – | – | – | – | – | –
O=C(O)c1cc2ccn(Cc3c(F)cc(Cl)cc3F)c2cn1 | – | – | 1190 | – | – | – | – | – | –
NC(=O)c1cc(F)ccc1Cn1ccc2cc(C(=O)NO)ncc21 | > 10000 | 55 | 1300 | – | – | – | – | – | –
O=C(c1cc2ccn(Cc3ccc(F)cc3)c2cn1)N(O)Cc1ccccc1 | > 320000 | 330 | 23000 | 1 | – | – | – | – | –
